Key:
[1] = biological target: T1, Metabotropic glutamate receptor 1 (Homo sapiens, UniProt Q13255); assay: Positive allosteric modulatory activity at human mGlu1 receptor expressed in wild type T-Rex293 cells assessed as increase in glutamate-induced calcium mobilization pre-incubated for 2.5 mins before glutamate stimulation for 1 min; assay type: functional, cell-based
Method in brief: (§1)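 Tetracycline-inducible human mGlu1 WT T-REx-293 cells were induced overnight with 50 ng/mL tetracycline in dialyzed-FBS medium. Cells were loaded with 1.15 μM Fluo-4 AM in HBSS/20 mM HEPES/2.5 mM probenecid for 45 min at 37 °C. Compounds (half-log series in DMSO) were added for 2.5 min, then an EC20 of glutamate for 1 min. Calcium flux was read on Flexstation; ECmax glutamate served as reference. n=3 in triplicate.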
Target sequence in this assay (Q13255 whole entry): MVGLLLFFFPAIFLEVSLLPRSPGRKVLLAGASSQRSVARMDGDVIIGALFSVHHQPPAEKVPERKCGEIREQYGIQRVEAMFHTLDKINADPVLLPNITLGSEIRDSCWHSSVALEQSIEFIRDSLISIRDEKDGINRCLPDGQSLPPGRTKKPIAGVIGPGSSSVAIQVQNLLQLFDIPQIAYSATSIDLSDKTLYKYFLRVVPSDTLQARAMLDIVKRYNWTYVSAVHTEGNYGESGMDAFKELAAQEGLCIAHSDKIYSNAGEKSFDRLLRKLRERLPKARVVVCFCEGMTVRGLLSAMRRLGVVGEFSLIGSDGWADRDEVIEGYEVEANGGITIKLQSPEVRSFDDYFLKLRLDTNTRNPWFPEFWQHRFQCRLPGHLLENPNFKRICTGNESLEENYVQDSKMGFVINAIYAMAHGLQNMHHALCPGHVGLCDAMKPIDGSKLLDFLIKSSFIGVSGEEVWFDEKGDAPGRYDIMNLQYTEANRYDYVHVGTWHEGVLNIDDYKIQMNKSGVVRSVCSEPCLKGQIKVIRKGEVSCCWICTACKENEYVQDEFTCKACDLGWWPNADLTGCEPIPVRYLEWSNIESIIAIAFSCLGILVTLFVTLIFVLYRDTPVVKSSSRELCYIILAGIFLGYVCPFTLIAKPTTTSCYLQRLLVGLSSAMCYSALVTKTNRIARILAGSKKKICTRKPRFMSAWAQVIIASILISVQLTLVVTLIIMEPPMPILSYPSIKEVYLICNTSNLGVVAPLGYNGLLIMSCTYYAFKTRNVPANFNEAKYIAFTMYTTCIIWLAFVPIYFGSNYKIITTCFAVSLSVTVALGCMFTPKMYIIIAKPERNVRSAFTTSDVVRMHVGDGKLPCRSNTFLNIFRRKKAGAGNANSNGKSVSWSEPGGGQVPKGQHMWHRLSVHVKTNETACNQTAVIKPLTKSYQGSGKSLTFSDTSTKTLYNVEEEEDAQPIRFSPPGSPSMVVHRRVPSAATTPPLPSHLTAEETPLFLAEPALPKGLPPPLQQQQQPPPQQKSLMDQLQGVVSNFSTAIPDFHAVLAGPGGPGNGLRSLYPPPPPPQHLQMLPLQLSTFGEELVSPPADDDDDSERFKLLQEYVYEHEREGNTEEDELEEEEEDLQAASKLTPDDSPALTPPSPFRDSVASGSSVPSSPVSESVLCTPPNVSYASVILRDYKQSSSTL

[2] = biological target: T1, Metabotropic glutamate receptor 1; assay: Positive allosteric modulatory activity at human mGlu1 receptor expressed in wild type T-Rex293 cells assessed as increase in glutamate-induced calcium mobilization pre-incubated for 2.5 mins before glutamate stimulation for 1 min relative to glutamate alone; assay type: functional, cell-based; method in brief: as §1
Target sequence in this assay (Q13255 19-1194 limits assumed): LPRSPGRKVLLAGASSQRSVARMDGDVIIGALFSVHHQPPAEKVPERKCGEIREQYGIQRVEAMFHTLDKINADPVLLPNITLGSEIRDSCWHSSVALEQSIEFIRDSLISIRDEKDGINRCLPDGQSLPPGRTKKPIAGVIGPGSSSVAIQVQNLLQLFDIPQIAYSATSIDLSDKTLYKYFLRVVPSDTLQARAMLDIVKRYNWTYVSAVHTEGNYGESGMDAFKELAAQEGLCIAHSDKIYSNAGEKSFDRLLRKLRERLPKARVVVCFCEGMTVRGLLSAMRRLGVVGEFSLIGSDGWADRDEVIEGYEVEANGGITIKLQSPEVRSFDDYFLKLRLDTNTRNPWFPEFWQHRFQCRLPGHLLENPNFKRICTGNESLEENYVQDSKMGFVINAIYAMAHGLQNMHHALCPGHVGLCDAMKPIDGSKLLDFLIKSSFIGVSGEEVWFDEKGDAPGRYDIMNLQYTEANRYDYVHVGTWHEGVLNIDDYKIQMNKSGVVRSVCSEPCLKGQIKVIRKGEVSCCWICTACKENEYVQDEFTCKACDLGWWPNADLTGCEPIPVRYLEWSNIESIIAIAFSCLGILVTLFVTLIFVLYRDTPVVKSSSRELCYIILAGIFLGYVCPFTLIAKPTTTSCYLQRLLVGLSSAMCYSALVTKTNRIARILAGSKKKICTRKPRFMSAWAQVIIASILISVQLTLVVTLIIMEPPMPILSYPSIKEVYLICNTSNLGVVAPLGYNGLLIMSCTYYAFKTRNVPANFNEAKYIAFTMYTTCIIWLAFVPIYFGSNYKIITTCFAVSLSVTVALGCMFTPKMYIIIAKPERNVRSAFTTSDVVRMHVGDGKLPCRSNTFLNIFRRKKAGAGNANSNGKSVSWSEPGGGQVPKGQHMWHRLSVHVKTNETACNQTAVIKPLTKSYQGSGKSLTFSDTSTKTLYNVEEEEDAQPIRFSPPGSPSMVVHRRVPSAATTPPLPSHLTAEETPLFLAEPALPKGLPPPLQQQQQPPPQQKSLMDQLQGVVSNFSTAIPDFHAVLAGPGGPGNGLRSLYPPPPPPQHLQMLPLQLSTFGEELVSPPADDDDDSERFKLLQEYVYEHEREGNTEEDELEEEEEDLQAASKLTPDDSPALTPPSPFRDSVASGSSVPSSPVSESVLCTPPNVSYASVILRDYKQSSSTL

[3] = Fraction unbound in rat plasma; assay type: ADME, cell-free
[4] = Fraction unbound in human plasma; assay type: ADME, cell-free
[5] = biological target: Metabotropic glutamate receptor 4 (Homo sapiens, UniProt Q14833); assay: Positive allosteric modulatory activity at human mGlu4 receptor expressed in wild type T-Rex293 cells assessed as increase in glutamate-induced calcium mobilization pre-incubated for 2.5 mins before glutamate stimulation for 1 min; assay type: functional, cell-based
T-Rex 293 = assay: Selectivity ratio of EC50 for human mGlu4 receptor expressed in wild type T-Rex 293 cells to EC50 for human mGlu1 receptor expressed in wild type T-Rex 293 cells; assay type: cell-based; settings: T-Rex293

Metabotropic glutamate receptor 4, sequence (Q14833 whole entry): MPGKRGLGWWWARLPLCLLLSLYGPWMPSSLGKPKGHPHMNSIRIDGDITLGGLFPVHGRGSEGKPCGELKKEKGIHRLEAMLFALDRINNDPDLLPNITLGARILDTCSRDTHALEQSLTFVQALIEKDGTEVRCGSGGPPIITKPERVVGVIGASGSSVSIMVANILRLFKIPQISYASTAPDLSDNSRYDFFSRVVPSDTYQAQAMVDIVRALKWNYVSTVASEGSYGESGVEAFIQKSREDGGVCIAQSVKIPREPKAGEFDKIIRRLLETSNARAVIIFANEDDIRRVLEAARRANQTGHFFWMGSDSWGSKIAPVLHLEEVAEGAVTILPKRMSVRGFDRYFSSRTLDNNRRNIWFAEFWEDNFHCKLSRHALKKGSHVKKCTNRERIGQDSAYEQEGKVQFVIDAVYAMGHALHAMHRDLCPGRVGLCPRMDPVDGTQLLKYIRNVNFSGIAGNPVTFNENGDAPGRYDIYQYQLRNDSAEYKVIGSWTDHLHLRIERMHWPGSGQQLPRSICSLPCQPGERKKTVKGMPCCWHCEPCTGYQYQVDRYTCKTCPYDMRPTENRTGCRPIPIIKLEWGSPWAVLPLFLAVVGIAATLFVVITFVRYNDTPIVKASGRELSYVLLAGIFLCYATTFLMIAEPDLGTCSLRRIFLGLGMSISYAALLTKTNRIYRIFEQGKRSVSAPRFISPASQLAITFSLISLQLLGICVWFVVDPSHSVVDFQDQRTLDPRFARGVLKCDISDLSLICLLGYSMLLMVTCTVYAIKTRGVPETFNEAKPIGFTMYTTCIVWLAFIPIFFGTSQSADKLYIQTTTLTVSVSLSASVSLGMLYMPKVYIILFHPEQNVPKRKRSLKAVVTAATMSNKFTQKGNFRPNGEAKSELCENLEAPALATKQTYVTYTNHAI

Row | EC50 ([1]; read-out: EC50) | %max [2] | SMILES | also measured
1 | 9.55 µM | 78% | Cc1ccoc1C(=O)Nc1ccc(N2Cc3cccnc3C2)c(Cl)c1 | –
2 | > 10 µM | – | Cc1ccoc1C(=O)Nc1ccc(N2C(=O)[C@H]3CCCC[C@H]3C2=O)c(Cl)c1 | –
3 | 3.62 µM | 99% | Cc1ccoc1C(=O)Nc1ccc(N2CCOc3ccccc32)c(Cl)c1 | –
4 | > 10 µM | – | Cc1ccoc1C(=O)Nc1ccc(N2C(=O)Cc3ccccc32)c(Cl)c1 | –
5 | 0.353 µM | 101% | Cc1ccoc1C(=O)Nc1ccc(N2Cc3cccc(Cl)c3C2=O)cc1 | –
6 | 1.13 µM | 105% | Cc1ccoc1C(=O)Nc1ccc(N2Cc3c(cccc3C(F)(F)F)C2=O)c(Cl)c1 | fraction unbound [3]: < 0.01; fraction unbound [4]: < 0.01
7 | – | – | O=C(Nc1ccc(N2C(=O)c3cccc(Cl)c3C2=O)c(Cl)c1)c1ncccc1Cl | EC50 [5]: > 10 µM
8 | > 10 µM | – | Cc1ccoc1C(=O)Nc1ccc(N2C(=O)[C@@H]3CCCC[C@H]3C2=O)c(Cl)c1 (relative stereo) | –
9 | 2.09 µM | 107% | Cc1ccoc1C(=O)Nc1ccc(N2Cc3c(C#N)cccc3C2=O)c(Cl)c1 | EC50 ([1]; read-out: pEC50 (converted)): 2.14 µM; fraction unbound [3]: < 0.01; fraction unbound [4]: < 0.01
10 | 5.71 µM | 82% | Cc1ccoc1C(=O)Nc1ccc(N2CCc3ccccc32)c(Cl)c1 | –
11 | > 10 µM | – | Cc1ccoc1C(=O)Nc1ccc(N2Cc3ccccc3C2=O)cc1F | –
12 | – | – | Cc1ccoc1C(=O)Nc1ccc(N2C(=O)c3cccc(F)c3C2=O)c(Cl)c1 | Ratio EC50 (T-Rex 293): 35
13 | > 10 µM | – | COc1cccc2c1CN(c1ccc(NC(=O)c3occc3C)cc1Cl)C2=O | fraction unbound [3]: < 0.01; fraction unbound [4]: < 0.01
14 | > 10 µM | – | Cc1ccoc1C(=O)Nc1ccc(N2Cc3nccnc3C2=O)c(Cl)c1 | fraction unbound [3]: < 0.01; fraction unbound [4]: < 0.01
15 | > 10 µM | – | Cc1ccoc1C(=O)Nc1ccc(N2Cc3ncccc3C2=O)c(Cl)c1 | fraction unbound [3]: < 0.01; fraction unbound [4]: < 0.01
16 | > 10 µM | 33% | Cc1scnc1C(=O)Nc1ccc(N2Cc3ccccc3C2=O)c(Cl)c1 | –
17 | 4.69 µM | 69% | Cc1scnc1C(=O)Nc1ccc(N2Cc3cccc(Cl)c3C2=O)c(Cl)c1 | EC50 ([1]; read-out: pEC50 (converted)): 4.79 µM
18 | > 10 µM | 78% | Cc1cccnc1C(=O)Nc1ccc(N2Cc3cccc(Cl)c3C2=O)c(Cl)c1 | –
19 | > 10 µM | – | O=C(Nc1ccc(N2Cc3ccccc3C2=O)c(Cl)c1)c1ncccc1Cl | –
20 | > 10 µM | – | Cc1cccnc1C(=O)Nc1ccc(N2Cc3ccccc3C2=O)c(Cl)c1 | –
21 | 2.47 µM | 107% | Cc1ccoc1C(=O)Nc1ccc(N2CCc3ccccc3C2)c(Cl)c1 | EC50 ([1]; read-out: pEC50 (converted)): 1.32 µM
22 | 0.0257 µM | 70% | Cc1ccc2c(c1)C(=O)N(c1ccc(NC(=O)c3occc3C)c(F)c1)C2=O | Ratio EC50 (T-Rex 293): > 450
23 | 0.93 µM | 108% | Cc1ccoc1C(=O)Nc1ccc(NC(=O)c2ccccc2C(=O)O)c(Cl)c1 | –
24 | 6.93 µM | 76% | Cc1ccoc1C(=O)Nc1ccc(N2C(=O)c3ccccc3C2(C)C)c(Cl)c1 | EC50 ([1]; read-out: pEC50 (converted)): 7.08 µM; fraction unbound [3]: < 0.01; fraction unbound [4]: < 0.01
25 | > 10 µM | – | Cc1ccoc1C(=O)Nc1ccc(N2Cc3cccc(Cl)c3C2=O)cc1F | –

— ChEMBL document CHEMBL3785002, “Lead optimization of the VU0486321 series of mGlu1 PAMs. Part 3. Engineering plasma stability by discovery and optimization of isoindolinone analogs” (Bioorg Med Chem Lett, 2016)
